Results taken from ChEMBL document CHEMBL4385596, “Fragment-Based Discovery of a Qualified Hit Targeting the Latency-Associated Nuclear Antigen of the Oncogenic Kaposi's Sarcoma-Associated Herpesvirus/Human Herpesvirus 8” (J Med Chem, 2019).
The source made the active and inactive calls. No cut-off for these calls is given here.

Legend:
[1] = Binding affinity to fluorescent labelled LBS2 DNA (unknown origin) by fluorescence polarization assay
Outline: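 Fixed concentration of His-tagged oligomerization-deficient LANA DBD mutant (aa1008-1146, 200 nM final) was pre-incubated 60 min with compound. Fluorescein-labelled LBS2 (10 nM final) was then added and incubated 90 min. Buffer was 10 mM HEPES, 150 mM NaCl, 0.005% Tween20, 5% DMSO. Polarization was read at ex 485/em 520 nm. Runs were done with and without LANA to exclude DNA or quenching interference. Duplicates, two independent experiments.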

[2] = test system: ORF 73 (Human herpesvirus 8), O40947 [UNDEFINED MUTATION]; assay: (§1) Inhibition of fluorescent labelled LBS2 DNA binding to human herpesvirus 8 C-terminal His-tagged LANA oligomerization deficient mutant DBD (1008 to 1146 residues) expressed in Escherichia coli BL21 (DE3) at 1 mM preincubated for 60 mins followed by fluorescent labelled LBS2 addition and measured after 90 mins by fluorescence polarization assay relative to control; conditions: Human gammaherpesvirus 8
Outline: (§2)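 Single-concentration FP competition assay (1 mM or 500 µM compound). LANA DBD mutant (200 nM final) pre-incubated with compound for 60 min, then fluorescein-labelled LBS2 (10 nM final) added and incubated 90 min. Buffer was HEPES/NaCl/Tween20 with 5% DMSO. Read at excitation 485 nm, emission 520 nm. Percent inhibition from duplicates in two independent experiments.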

ORF 73 [3] = molecular target: T1, ORF 73 (Human herpesvirus 8, UniProt O40947); assay: as §1, with “(DE3)” for “(DE3) at 1 mM”, “assay” for “assay relative to control”; parameters: species or system Human gammaherpesvirus 8
Outline: (§3)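 FP competition assay. His-tagged LANA DBD mutant (200 nM final) pre-incubated with serially varied compound for 60 min. Fluorescein-labelled LBS1, LBS2 or LBS3 (10 nM final) then added and incubated 90 min. Buffer was 10 mM HEPES, 150 mM NaCl, 0.005% Tween20 with 5% DMSO. Read at excitation 485 nm, emission 520 nm. Duplicates in two independent experiments. Runs without LANA checked for interference. IC50 derived from dose-response.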

ORF 73 [4] = molecular target: T1, ORF 73; assay: (§4) Inhibition of fluorescent labelled LBS3 DNA binding to human herpesvirus 8 C-terminal His-tagged LANA oligomerization deficient mutant DBD (1008 to 1146 residues) expressed in Escherichia coli BL21 (DE3) preincubated for 60 mins followed by fluorescent labelled LBS2 addition and measured after 90 mins by fluorescence polarization assay; parameters: species or system Human gammaherpesvirus 8; outline: as §3
[5] = test system: ORF 73 (Human herpesvirus 8), O40947 [UNDEFINED MUTATION]; assay: (§5) Inhibition of 5'-Dy682-labelled LBS1/LBS2 DNA binding to human herpesvirus 8 C-terminal His-tagged LANA oligomerization deficient mutant DBD (1008 to 1146 residues) expressed in Escherichia coli BL21 (DE3) at 500 uM preincubated for 1 hr followed by 5'-Dy682-labelled LBS1 DNA addition and measured after 30 mins by electrophoretic mobility shift assay; conditions: Human gammaherpesvirus 8
Outline: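 Native-gel EMSA with a longer Dy-682-labelled probe carrying both LBS1 and LBS2 (20 nM). LANA DBD mutant (200 nM) pre-incubated with compound (500 µM) for 1 h at RT in the dark. Buffer was Tris-HCl pH 7.5 with KCl, MgCl2, DTT, EDTA, glycerol, Tween20, BSA and poly(dI-dC). Band intensities normalised to percent inhibition. Run in duplicate; GST served as control.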

ORF 73 [6] = molecular target: T1, ORF 73; assay: as §4, with “LBS1” for “LBS3”; parameters: species or system Human gammaherpesvirus 8; outline: as §3
[7] = test system: ORF 73 (Human herpesvirus 8), O40947 [UNDEFINED MUTATION]; assay: as §5, with “LBS1” for “LBS1/LBS2”; conditions: Human gammaherpesvirus 8
Outline: (§6)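 Native-gel EMSA. LANA DBD mutant (200 nM final) pre-incubated with compound for 1 h at RT in the dark, then Dy-682-labelled LBS1 probe (20 nM) added. Complex and free-probe band intensities normalised to 0–100% inhibition. Run in duplicate; purified GST served as control.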

[8] = test system: ORF 73 (Human herpesvirus 8), O40947 [UNDEFINED MUTATION]; assay: as §1, with “500 uM” for “1 mM”; conditions: Human gammaherpesvirus 8; outline: as §2
Human gammaherpesvirus 8 [9] = assay: Binding affinity to wild-type human herpesvirus 8 GST-tagged LANA C-terminal domain (934 to 1162 residues) assessed as change in melting temperature at 500 uM by differential scanning fluorimetry
Outline: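 Thermal shift (DSF) used wild-type LANA C-terminal domain (aa934-1162) at 20 µM final and compound at 500 µM final. Buffer was 10 mM PBS pH 7.4, 5% DMSO, 0.05% Tween20. Melting was run in a real-time PCR instrument, and the change in denaturation temperature (TM) was recorded.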

Human gammaherpesvirus 8 [10] = assay: Binding affinity to wild-type human herpesvirus 8 His-tagged LANA C-terminal domain (934 to 1162 residues) at 500 uM by surface plasmon resonance analysis
ORF 73 [11] = molecular target: T1, ORF 73; assay: as §5, with “LBS1” for “LBS1/LBS2”, “(DE3)” for “(DE3) at 500 uM”; parameters: species or system Human gammaherpesvirus 8; outline: as §6
ORF 73 [12] = molecular target: T1, ORF 73; assay: Binding affinity to human herpesvirus human herpesvirus 8 C-terminal His-tagged LANA oligomerization deficient mutant DBD (1008 to 1146 residues) expressed in Escherichia coli BL21 (DE3) by microscale thermophoresis assay; parameters: species or system Human gammaherpesvirus 8
Outline: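 His-tagged LANA DBD mutant labelled with a RED-tris NTA His-tag dye, used at 50 nM. Ligand titrated in a dose-response series starting at 1 mM. Buffer was 10 mM HEPES, 150 mM NaCl, 2 mM DTT, 0.005% Tween20 with 5% DMSO. KD derived from thermophoresis.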

[13] = Inhibition of 5'-Dy682-labelled LBS1 DNA binding to GST-tagged LANA C-terminal domain (934 to 1162 residues) preincubated for 1 hr followed by 5'-Dy682-labelled LBS1 DNA addition and measured after 30 mins by electrophoretic mobility shift assay; parameters: species or system Human gammaherpesvirus 8
Outline: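 Dose-dependent native-gel EMSA used Dy-682-labelled LBS1 probe with wild-type LANA CTD (aa934-1162). Protein was incubated with compound for 1 h at RT in the dark. IC50 was calculated from band intensities.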

[14] = test system: ORF 73 (Human herpesvirus 8), O40947 [UNDEFINED MUTATION]; assay: Binding affinity to human herpesvirus 8 C-terminal His-tagged LANA oligomerization deficient mutant DBD (1008 to 1146 residues) expressed in Escherichia coli BL21 (DE3) at 1 mM by STD-NMR analysis; conditions: Human gammaherpesvirus 8
Outline: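 STD NMR at 298 K, 500 MHz. Ligand at 1 mM final (40-fold excess) over LANA DBD mutant at 25 µM final. On-resonance irradiation at 0 ppm, off-resonance at -40 ppm. STD effect (I/I0) calculated per ligand proton. A free-compound control spectrum was recorded to check for artefacts.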

SMILES	Activity [1]	inhibition [2]	IC50 (ORF 73 [3]; read-out: IC50) [µM]	further results
Cc1cn(-c2ccccc2N)cn1	inactive	91%		
O=C(O)c1ccc(-n2ccnn2)cc1	inactive	35%		
O=[N+]([O-])c1cccc(-n2ccnc2)c1	inactive	21%		
O=[N+]([O-])c1ccc(-n2ccnc2)cc1	inactive	22%		
O=C(O)c1ccc(-n2cc(-c3ccc(CO)cc3)nn2)cc1	inactive		27	
Nc1ccccc1-c1cn(-c2ccc(C(=O)O)cc2)nn1	inactive		28	IC50 (ORF 73 [4]): 26 µM; inhibition [5]: Active; IC50 (ORF 73 [6]): 25 µM; inhibition [7]: Active
O=C(O)c1cccc(-n2ccnn2)c1	inactive	98%		
O=C(O)c1ccc(-n2cc(-c3ccc(NCC4CCCCC4)cc3)nn2)cc1	inactive			IC50 (ORF 73 [3]): Not Active
O=C(O)c1ccc(-c2cn(-c3ccc(O)cc3)nn2)cc1	inactive		52	
COc1ccccc1-n1ccnc1	inactive	15%		
COc1ccc(-c2cn(-c3ccc(C(=O)O)cc3)nn2)cc1	inactive			inhibition [8]: 20%
Nc1cccc(-n2ccnc2)c1	inactive	inactive		
Nc1ccc(-n2ccnc2)cc1	inactive	inactive		
Oc1ccccc1-n1ccnc1	inactive	51%		
Nc1cccc(-c2cn(-c3ccccc3)nn2)c1	inactive			IC50 (ORF 73 [3]): Not Active
O=C(O)c1ccc(-n2cc(C3(O)CCCC3)nn2)cc1	inactive		159	IC50 (ORF 73 [4]): 39 µM; inhibition [5]: inactive; IC50 (ORF 73 [6]): 104 µM; inhibition [7]: inactive
COC(=O)c1ccc(-n2cc(CO)nn2)cc1	inactive		84	
Nc1ccccc1-n1cnc2ccccc21	inactive	32%		
CC(=O)OCc1cn(-c2ccc(C(=O)O)cc2)nn1	inactive			IC50 (ORF 73 [3]): Not Active
Nc1ccc(-n2cc(-c3ccc(C(=O)O)cc3)nn2)cc1	inactive		19	
Nc1ccccc1-n1cnc(Br)c1	inactive	13%		
O=C(O)c1ccc(-n2cc(-c3cccc(NCCN4CCOCC4)c3)nn2)cc1	inactive			IC50 (ORF 73 [3]): Not Active
O=C(O)c1cccc(-n2cc(-c3ccccc3)nn2)c1	inactive	43%		

SMILES	Activity [1]	inhibition [2]	IC50 (ORF 73 [3]; read-out: IC50) [µM]	further results
O=C(O)c1ccccc1-n1ccnc1		50%	333	
Nc1ccccc1-n1ccnc1	inactive	25%		ΔTm (Human gammaherpesvirus 8 [9]): -1.8 °C; Activity (Human gammaherpesvirus 8 [10]): 15.7 RU
O=C(O)c1ccc(-n2cc(-c3cccc(NCC4CCCCC4)c3)nn2)cc1	inactive			IC50 (ORF 73 [3]): Not Active
O=C(O)c1ccccc1-n1ccnn1	inactive	12%		
O=C(O)c1ccc(-n2cc(-c3ccccc3NCC3CCCCC3)nn2)cc1	inactive			IC50 (ORF 73 [3]): Not Active
O=C(O)c1ccc(-n2cc(-c3cccc(NCCc4ccccc4)c3)nn2)cc1	inactive			IC50 (ORF 73 [3]): Not Active
NCc1cn(-c2ccc(C(=O)O)cc2)nn1	inactive		30	
Nc1ccccc1-n1cc(-c2ccc(C(=O)O)cc2)nn1	inactive		18	IC50 (ORF 73 [4]): 26 µM; inhibition [5]: Active; IC50 (ORF 73 [6]): 25 µM; inhibition [7]: Active
O=C(O)c1ccc(-n2ccnc2)cc1	inactive	13%		
Nc1cccc(-c2cn(-c3ccc(C(=O)O)cc3)nn2)c1	inactive		109	IC50 (ORF 73 [4]): 106 µM; inhibition [5]: inactive; IC50 (ORF 73 [6]): 136 µM; inhibition [7]: inactive
COC(=O)c1cn(-c2ccc(C(=O)O)cc2)nn1	inactive		163	
COCc1cn(-c2ccc(C(=O)O)cc2)nn1	inactive		210	
O=C(O)c1cccc(-n2ccnc2)c1	inactive	19%		
COCc1cn(-c2ccc(C(=O)OC)cc2)nn1	inactive		237	
O=C(O)c1ccc(-n2cc(CO)nn2)cc1	inactive		79	
CC(=O)Nc1ccccc1-n1ccnc1	inactive	32%		
O=C(O)c1ccc(-c2cn(-c3cccnc3)nn2)cc1	inactive		17	IC50 (ORF 73 [4]): 19 µM; IC50 (ORF 73 [11]): 426 µM; Kd (ORF 73 [12]): 23 µM; inhibition [5]: Active; IC50 [13]: 435 µM; Activity [14]: Active; IC50 (ORF 73 [6]): 20 µM; inhibition [7]: Active
O=C(O)c1ccc(-n2cc(-c3ccccc3)nn2)cc1	inactive		232	
O=[N+]([O-])c1ccccc1-n1ccnc1	inactive	74%		
O=C(O)c1ccccc1-n1cc(-c2ccccc2)nn1	inactive	13%		
Nc1ccc(-c2cn(-c3ccc(C(=O)O)cc3)nn2)cc1	inactive		14	IC50 (ORF 73 [4]): 12 µM; inhibition [5]: Active; IC50 (ORF 73 [6]): 19 µM; inhibition [7]: Active
O=C(O)c1ccc(-n2cc(C3CC3)nn2)cc1	inactive		694	
